13 compounds from ChEMBL document CHEMBL1795296, “Synthesis, structural elucidation, DNA-PK inhibition, homology modelling and anti-platelet activity of morpholino-substituted-1,3-naphth-oxazines” (Bioorg Med Chem, 2011) can be followed below.

Each structure is given as a SMILES string.

For orientation: IC50 means the midpoint of a concentration-inhibition curve.

Assay [1] deals with T1, DNA-dependent protein kinase catalytic subunit (Homo sapiens, UniProt P78527). The assay is described as follows: Inhibition of DNA-PK. Put shortly:
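The buffer was 1× reaction buffer of Hepes, KCl, MgCl2, EGTA, EDTA and DTT, with drug or water added. Reactions ran 5 min at 30 °C. ADP formed was read by ADP-Glo luminescence, and IC50 was obtained by curve fitting.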

Assay [2] deals with T1, DNA-dependent protein kinase catalytic subunit. The assay is described as follows: Inhibition of purified DNA-PK by ADP-Glo Kinase assay. Put shortly: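 Reaction used 5× buffer (250 mM Hepes, 500 mM KCl, 50 mM MgCl2, 1 mM EGTA, 0.5 mM EDTA, 5 mM DTT) diluted to 1×, with BSA and ATP (0.5 mM stock). Drug or water added; 30 °C, 5 min. ADP read by ADP-Glo luminescence; IC50 from curve fitting.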

The subject of a further assay is Platelet. The experiment in a line: Anti-platelet activity in human blood assessed as inhibition of collagen induced human platelet aggregation. The format is functional, cell-based. Put shortly: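 Collagen-triggered aggregation measured optically in a two-channel platelet aggregometer.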

T1 sequence (P78527 whole entry): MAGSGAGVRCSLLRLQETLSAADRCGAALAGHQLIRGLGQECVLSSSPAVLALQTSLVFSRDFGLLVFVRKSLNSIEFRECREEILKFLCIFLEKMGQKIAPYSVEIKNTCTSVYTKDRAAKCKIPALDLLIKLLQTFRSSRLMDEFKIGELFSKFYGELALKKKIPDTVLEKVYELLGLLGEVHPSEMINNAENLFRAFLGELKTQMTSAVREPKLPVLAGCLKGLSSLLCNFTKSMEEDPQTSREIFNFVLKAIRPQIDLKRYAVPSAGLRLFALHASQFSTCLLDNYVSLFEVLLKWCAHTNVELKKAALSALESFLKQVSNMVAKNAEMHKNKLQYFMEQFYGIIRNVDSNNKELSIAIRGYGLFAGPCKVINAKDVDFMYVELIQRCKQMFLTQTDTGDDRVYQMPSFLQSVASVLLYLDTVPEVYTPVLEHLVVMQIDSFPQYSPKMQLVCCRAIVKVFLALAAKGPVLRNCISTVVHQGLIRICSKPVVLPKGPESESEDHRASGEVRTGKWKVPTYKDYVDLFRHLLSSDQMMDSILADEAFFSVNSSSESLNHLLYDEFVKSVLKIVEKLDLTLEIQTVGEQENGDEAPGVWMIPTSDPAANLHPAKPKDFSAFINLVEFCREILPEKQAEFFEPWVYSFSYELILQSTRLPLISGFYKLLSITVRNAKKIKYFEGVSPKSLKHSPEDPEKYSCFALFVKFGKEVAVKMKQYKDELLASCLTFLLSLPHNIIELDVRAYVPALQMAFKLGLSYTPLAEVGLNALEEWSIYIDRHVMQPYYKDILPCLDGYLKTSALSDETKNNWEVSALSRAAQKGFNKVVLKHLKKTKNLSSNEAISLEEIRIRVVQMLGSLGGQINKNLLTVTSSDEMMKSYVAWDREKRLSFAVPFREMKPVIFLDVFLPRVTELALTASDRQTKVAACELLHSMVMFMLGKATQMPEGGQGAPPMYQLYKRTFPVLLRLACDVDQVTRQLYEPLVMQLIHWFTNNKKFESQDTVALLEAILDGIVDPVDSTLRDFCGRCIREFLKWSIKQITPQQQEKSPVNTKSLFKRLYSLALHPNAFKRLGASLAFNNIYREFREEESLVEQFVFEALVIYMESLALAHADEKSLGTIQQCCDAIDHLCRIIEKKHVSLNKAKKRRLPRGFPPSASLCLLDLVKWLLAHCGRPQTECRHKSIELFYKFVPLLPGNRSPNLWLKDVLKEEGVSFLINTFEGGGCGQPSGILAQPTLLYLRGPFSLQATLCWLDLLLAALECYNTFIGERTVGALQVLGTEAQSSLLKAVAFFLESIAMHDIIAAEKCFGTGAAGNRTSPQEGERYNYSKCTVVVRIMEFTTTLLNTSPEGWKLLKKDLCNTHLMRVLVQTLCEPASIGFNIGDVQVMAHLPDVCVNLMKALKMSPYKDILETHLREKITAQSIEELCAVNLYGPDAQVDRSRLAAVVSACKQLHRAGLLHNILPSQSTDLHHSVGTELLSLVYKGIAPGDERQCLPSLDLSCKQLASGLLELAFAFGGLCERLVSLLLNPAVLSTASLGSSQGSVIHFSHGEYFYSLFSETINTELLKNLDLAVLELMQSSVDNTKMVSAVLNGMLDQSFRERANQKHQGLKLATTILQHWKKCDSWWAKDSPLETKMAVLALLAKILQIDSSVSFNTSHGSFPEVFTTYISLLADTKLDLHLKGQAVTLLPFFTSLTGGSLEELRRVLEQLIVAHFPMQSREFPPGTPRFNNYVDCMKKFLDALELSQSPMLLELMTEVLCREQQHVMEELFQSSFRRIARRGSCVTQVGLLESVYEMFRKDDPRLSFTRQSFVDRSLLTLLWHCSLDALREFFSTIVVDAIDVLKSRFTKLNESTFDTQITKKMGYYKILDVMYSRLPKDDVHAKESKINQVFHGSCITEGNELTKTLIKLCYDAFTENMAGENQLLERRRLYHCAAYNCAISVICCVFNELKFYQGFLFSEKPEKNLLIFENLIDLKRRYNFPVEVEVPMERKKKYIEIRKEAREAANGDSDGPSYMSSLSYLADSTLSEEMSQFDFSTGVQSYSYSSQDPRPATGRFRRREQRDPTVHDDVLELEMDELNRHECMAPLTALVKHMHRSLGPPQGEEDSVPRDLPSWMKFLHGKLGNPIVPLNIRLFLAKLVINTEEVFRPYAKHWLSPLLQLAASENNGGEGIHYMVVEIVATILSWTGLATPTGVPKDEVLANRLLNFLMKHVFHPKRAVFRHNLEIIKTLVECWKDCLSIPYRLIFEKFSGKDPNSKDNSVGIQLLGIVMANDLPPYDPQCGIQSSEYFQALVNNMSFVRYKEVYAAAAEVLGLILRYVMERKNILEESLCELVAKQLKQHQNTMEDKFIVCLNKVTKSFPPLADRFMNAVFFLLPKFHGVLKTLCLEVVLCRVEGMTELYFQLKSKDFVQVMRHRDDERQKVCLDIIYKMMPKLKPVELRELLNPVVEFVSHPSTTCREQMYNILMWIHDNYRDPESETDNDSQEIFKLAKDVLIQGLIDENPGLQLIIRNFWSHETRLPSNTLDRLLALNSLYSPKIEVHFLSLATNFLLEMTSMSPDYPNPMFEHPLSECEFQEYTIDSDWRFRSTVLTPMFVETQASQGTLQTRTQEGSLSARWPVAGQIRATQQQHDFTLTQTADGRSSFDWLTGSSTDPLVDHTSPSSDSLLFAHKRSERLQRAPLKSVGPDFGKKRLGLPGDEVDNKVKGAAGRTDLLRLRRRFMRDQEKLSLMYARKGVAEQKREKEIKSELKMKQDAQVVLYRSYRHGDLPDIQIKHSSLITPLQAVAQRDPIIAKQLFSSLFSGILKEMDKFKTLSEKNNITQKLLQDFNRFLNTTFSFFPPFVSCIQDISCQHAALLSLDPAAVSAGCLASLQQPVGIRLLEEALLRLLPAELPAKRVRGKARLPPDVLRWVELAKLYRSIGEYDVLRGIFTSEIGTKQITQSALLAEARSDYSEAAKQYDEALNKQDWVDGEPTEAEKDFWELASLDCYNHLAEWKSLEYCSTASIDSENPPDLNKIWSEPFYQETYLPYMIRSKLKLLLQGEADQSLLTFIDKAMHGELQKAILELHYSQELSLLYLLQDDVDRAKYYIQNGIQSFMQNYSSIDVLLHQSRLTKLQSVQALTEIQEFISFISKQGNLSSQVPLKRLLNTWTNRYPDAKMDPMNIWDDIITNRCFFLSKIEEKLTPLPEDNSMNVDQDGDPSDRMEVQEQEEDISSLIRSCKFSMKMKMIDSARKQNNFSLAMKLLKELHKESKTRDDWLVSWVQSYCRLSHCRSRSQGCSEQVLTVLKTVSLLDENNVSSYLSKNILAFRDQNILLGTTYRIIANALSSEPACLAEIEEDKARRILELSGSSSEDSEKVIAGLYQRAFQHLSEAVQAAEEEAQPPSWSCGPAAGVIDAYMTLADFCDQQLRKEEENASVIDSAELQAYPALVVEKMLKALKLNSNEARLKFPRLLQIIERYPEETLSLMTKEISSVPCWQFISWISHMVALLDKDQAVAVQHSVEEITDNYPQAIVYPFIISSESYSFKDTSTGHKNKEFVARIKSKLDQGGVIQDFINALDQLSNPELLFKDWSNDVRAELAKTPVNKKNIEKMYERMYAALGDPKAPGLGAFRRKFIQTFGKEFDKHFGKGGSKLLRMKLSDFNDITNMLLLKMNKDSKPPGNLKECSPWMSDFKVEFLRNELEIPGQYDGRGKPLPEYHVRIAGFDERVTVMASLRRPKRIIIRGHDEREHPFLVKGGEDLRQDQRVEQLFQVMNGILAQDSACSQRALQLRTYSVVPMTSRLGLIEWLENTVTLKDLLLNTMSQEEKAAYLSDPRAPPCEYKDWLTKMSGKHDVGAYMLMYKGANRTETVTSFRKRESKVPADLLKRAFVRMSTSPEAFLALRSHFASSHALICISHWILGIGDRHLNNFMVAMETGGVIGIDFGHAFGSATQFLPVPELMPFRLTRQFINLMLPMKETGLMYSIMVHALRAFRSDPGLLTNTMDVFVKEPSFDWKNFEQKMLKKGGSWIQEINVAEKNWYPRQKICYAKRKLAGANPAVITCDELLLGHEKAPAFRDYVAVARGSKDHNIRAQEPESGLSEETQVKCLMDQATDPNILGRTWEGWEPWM

Turning to `O=c1cc(N2CCOCC2)oc2c1ccc1ccccc12`, the IC50 in assay [1] worked out at 0.3 µM.
As to `O=c1nc(N2CCOCC2)oc2ccc3ccccc3c12`, the IC50 was 0.72 µM in assay [2] and 450 µM with Platelet.
On to `O=c1nc(N2CCOCC2)oc2c1ccc1ccccc12`, for which the concentration for half-maximal inhibition (IC50) in assay [2] amounted to 0.42 µM; in the assay with Platelet, 280 µM.
For `O=c1nc(N2CCOCC2)oc2cc3ccccc3cc12`, the values for the IC50 (in assay [2]; in the assay with Platelet) were 6.5 µM and 155 µM, respectively.
For `O=c1nc(N2CCOCC2)oc2c1cc(OCc1ccccn1)c1ccccc12`, in that order: 2.43 µM and 100 µM.
The corresponding values for `O=c1nc(N2CCOCC2)oc2c1cc(OCc1cccnc1)c1ccccc12` are 0.717 µM and 100 µM.
In the case of `O=c1nc(N2CCOCC2)oc2cc3ccc(OCc4ccccn4)cc3cc12`, the 50% inhibitory concentration (IC50) was determined as 0.096 µM in assay [2] and 100 µM in the assay on Platelet.
In the case of `O=c1nc(N2CCOCC2)oc2cc3ccc(OCc4cccnc4)cc3cc12`, the IC50 came to 1.7 µM in assay [2] and 55 µM with Platelet.
`O=c1nc(N2CCOCC2)oc2cc3c(OCc4ccccn4)cccc3cc12`: the results for the half-inhibitory concentration (IC50) (in assay [2]; in the assay on Platelet) were 0.93 µM and at least 100 µM, respectively.
The corresponding values for `O=c1nc(N2CCOCC2)oc2cc3c(OCc4cccnc4)cccc3cc12` are 0.33 µM and 85 µM.
For `CN1CCN(CCOc2cc3c(=O)nc(N4CCOCC4)oc3c3ccccc23)CC1`, in that order: 0.76 µM and 100 µM.
With `CN1CCN(CCOc2ccc3cc4oc(N5CCOCC5)nc(=O)c4cc3c2)CC1`, the 50% inhibitory concentration (IC50) stood at 0.19 µM in assay [2] and 100 µM in the assay on Platelet.
For `CN1CCN(CCOc2cccc3cc4c(=O)nc(N5CCOCC5)oc4cc23)CC1`, in that order: 3.09 µM and 100 µM.
